Laboratory results: ChEMBL document CHEMBL1165845, “Synthesis and biological evaluation of analogues of a novel inhibitor of beta-amyloid secretion” (J Med Chem, 2010)

test system: H4; experiment: Induction of alpha-secretase-mediated reduction in amyloid beta secretion in human H4 cells expressing wild type betaAPP695 at 10 uM after 24 hrs […] relative to control; format: cell-based; design: scale not given: the % may be the effect or the level left; details: not given
How it was run: (§1)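 Serum-starved H4βAPP695wt cells are treated for 24 h with drug in DMSO (0.02% DMSO vehicle control). Total Aβ in conditioned medium is measured by sandwich ELISA with 6E10 capture and 4G8 detection, normalized to lysate protein by BCA. Cytotoxicity is read as total cell protein. Quadruplicate wells in 1-4 independent experiments give the % decrease versus vehicle.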

| Compound | Activity [%] |
| --- | --- |
| COc1ccc(CSCCNC(=O)c2c(Cl)cccc2Cl)cc1 | 1.6 |
| O=C(NCCSCc1cccc(C(F)(F)F)c1)c1c(Cl)cccc1Cl | 73.9 |
| O=C(NCCSCc1cccc(OCCOCCO)c1)c1c(Cl)cccc1Cl | 17.4 |
| N/C(=N\O)c1cccc(CSCCNC(=O)c2c(Cl)cccc2Cl)c1 | -1.5 |
| O=C(NCCS(=O)(=O)Cc1cccc(Cl)c1)c1c(Cl)cccc1Cl | 8.9 |
| Oc1c(Cl)cc(Cl)cc1/C=N/CCSCc1ccccc1Cl | 5.3 |
| O=C(NCCSCc1cccc(O)c1O)c1c(Cl)cccc1Cl | -4.3 |
| O=C(NC1CC1)c1cccc(CSCCNC(=O)c2c(Cl)cccc2Cl)c1 | 1.9 |
| O=C(NCCSCc1ccc(F)cc1)c1c(F)cccc1Cl | 27.3 |
| O=C(NCCSCc1ccc(Cl)cc1Cl)c1ccc(Cl)cc1Cl | 39.8 |
| O=C(NCCSCc1ccc(Cl)cc1)c1ccccc1Cl | -12 |
| CN(C)CCCNC(=O)c1c(Cl)cccc1Cl | 15.8 |
| CN(C)CCNC(=O)c1c(Cl)cccc1Cl | 6.6 |
| O=C(NCCS(=O)(=O)Cc1ccc(F)cc1)c1c(F)cccc1Cl | 39.2 |
| COc1cccc(CSCCNC(=O)c2c([N+](=O)[O-])cccc2[N+](=O)[O-])c1 | -14.1 |
| O=C(NCCNC(=O)c1ccccc1F)c1ccccc1F | 0.2 |
| O=C(NCCNC(=O)c1c(Cl)cccc1Cl)c1c(Cl)cccc1Cl | 7.6 |

| Compound | Activity [%] |
| --- | --- |
| NC(=O)c1c(Cl)cccc1CSCCNC(=O)c1c(Cl)cccc1Cl | 44.7 |
| O=C(NCCSCc1cccc(Br)c1)c1c(Cl)cccc1Cl | 75 |
| O=C(CSCc1c(F)cccc1Cl)NCc1ccccc1Cl | 47.8 |
| O=C(NCCSCc1cccc(Cl)c1)c1c(F)cccc1F | 4.9 |
| O=C(NCCSCc1cccc(Br)c1)c1c(Br)cccc1Br | 78.6 |
| O=C(NCc1ccccc1)c1c(F)cccc1Cl | 3.8 |
| O=C(NCCSc1ccccc1)c1ccccc1Cl | -4.4 |
| COc1cccc(C[S+]([O-])CCNC(=O)c2c(Cl)cccc2Cl)c1 (stereo not given) | -13.6 |
| N#Cc1cccc(CSCCNC(=O)c2c(Cl)cccc2Cl)c1 | 20 |
| Cc1cccc(C)c1C(=O)NCCSCc1cccc(Cl)c1 | 29.5 |
| O=C(NCCSCc1cccc(Cl)c1)c1ccccc1 | 0.3 |
| O=C(Cc1c(Cl)cccc1Cl)NCCSCc1cccc(Cl)c1 | 6.7 |
| O=C(NCCSCc1cccc(NC(=O)C2CC2)c1)c1c(Cl)cccc1Cl | -21.4 |
| Nc1cccc(CSCCNC(=O)c2c(Cl)cccc2Cl)c1 | 0.1 |
| O=C(NCCOCc1cccc(Cl)c1)c1c(Cl)cccc1Cl | 10.5 |
| O=C(NCCSCc1ccc(O)cc1)c1c(Cl)cccc1Cl | 13.1 |
| O=C(NCCSCc1ccc(Cl)c(Cl)c1)c1ccccc1Cl | 0.7 |

test system: H4; experiment: Induction of alpha-secretase-mediated reduction in amyloid beta secretion in human H4 cells expressing wild type betaAPP695 at 30 uM after 24 hrs […] relative to control; format: cell-based; design: scale not given: the % may be the effect or the level left; details: not given; how it was run: as §1

| Compound | Activity [%] |
| --- | --- |
| COc1ccc(CSCCNC(=O)c2c(Cl)cccc2Cl)cc1 | 1.1 |
| O=C(NCCSCc1cccc(C(F)(F)F)c1)c1c(Cl)cccc1Cl | 93.4 |
| O=C(NCCSCc1cccc(OCCOCCO)c1)c1c(Cl)cccc1Cl | 24.3 |
| N/C(=N\O)c1cccc(CSCCNC(=O)c2c(Cl)cccc2Cl)c1 | 1.6 |
| O=C(NCCS(=O)(=O)Cc1cccc(Cl)c1)c1c(Cl)cccc1Cl | 9.3 |
| O=C(NCCSCc1cccc(O)c1O)c1c(Cl)cccc1Cl | 33.1 |
| O=C(NC1CC1)c1cccc(CSCCNC(=O)c2c(Cl)cccc2Cl)c1 | 11 |
| COc1cccc(CSCCNC(=O)c2c([N+](=O)[O-])cccc2[N+](=O)[O-])c1 | -2.8 |
| NC(=O)c1c(Cl)cccc1CSCCNC(=O)c1c(Cl)cccc1Cl | 49.7 |
| O=C(NCCSCc1cccc(Br)c1)c1c(Cl)cccc1Cl | 90.1 |
| O=C(NCCSCc1cccc(Cl)c1)c1c(F)cccc1F | 21.6 |
| O=C(NCCSCc1cccc(Br)c1)c1c(Br)cccc1Br | 87.3 |
| COc1cccc(C[S+]([O-])CCNC(=O)c2c(Cl)cccc2Cl)c1 (stereo not given) | -15.8 |
| N#Cc1cccc(CSCCNC(=O)c2c(Cl)cccc2Cl)c1 | 38.7 |
| Cc1cccc(C)c1C(=O)NCCSCc1cccc(Cl)c1 | 51.6 |
| O=C(NCCSCc1cccc(Cl)c1)c1ccccc1 | 10.7 |
| O=C(Cc1c(Cl)cccc1Cl)NCCSCc1cccc(Cl)c1 | 13.5 |
| O=C(NCCSCc1cccc(NC(=O)C2CC2)c1)c1c(Cl)cccc1Cl | -2 |
| Nc1cccc(CSCCNC(=O)c2c(Cl)cccc2Cl)c1 | 17 |
| O=C(NCCOCc1cccc(Cl)c1)c1c(Cl)cccc1Cl | -5.1 |
| O=C(NCCSCc1ccc(O)cc1)c1c(Cl)cccc1Cl | 56.7 |

test system: H4; experiment: Cytotoxicity against human H4 cells expressing wild type betaAPP695 assessed as decrease in cell protein at 10 uM after 24 hrs; format: cell-based; design: scale not given: the % may be the effect or the level left; details: h4, 24 h; how it was run: as §1

| Compound | Activity [%] |
| --- | --- |
| COc1ccc(CSCCNC(=O)c2c(Cl)cccc2Cl)cc1 | 6.7 |
| O=C(NCCSCc1cccc(C(F)(F)F)c1)c1c(Cl)cccc1Cl | 19 |
| O=C(NCCSCc1cccc(OCCOCCO)c1)c1c(Cl)cccc1Cl | -7.3 |
| O=C(NCCS(=O)(=O)Cc1cccc(Cl)c1)c1c(Cl)cccc1Cl | -2.2 |
| O=C(NCCSCc1cccc(O)c1O)c1c(Cl)cccc1Cl | -4.8 |
| O=C(NC1CC1)c1cccc(CSCCNC(=O)c2c(Cl)cccc2Cl)c1 | 0 |
| COc1cccc(CSCCNC(=O)c2c([N+](=O)[O-])cccc2[N+](=O)[O-])c1 | 3.7 |
| NC(=O)c1c(Cl)cccc1CSCCNC(=O)c1c(Cl)cccc1Cl | 2.5 |
| O=C(NCCSCc1cccc(Br)c1)c1c(Cl)cccc1Cl | 12.3 |
| O=C(NCCSCc1cccc(Cl)c1)c1c(F)cccc1F | 5.1 |
| O=C(NCCSCc1cccc(Br)c1)c1c(Br)cccc1Br | 9.8 |
| COc1cccc(C[S+]([O-])CCNC(=O)c2c(Cl)cccc2Cl)c1 (stereo not given) | 1.6 |
| N#Cc1cccc(CSCCNC(=O)c2c(Cl)cccc2Cl)c1 | -4.8 |
| Cc1cccc(C)c1C(=O)NCCSCc1cccc(Cl)c1 | 0.9 |
| O=C(NCCSCc1cccc(Cl)c1)c1ccccc1 | 2.4 |
| O=C(Cc1c(Cl)cccc1Cl)NCCSCc1cccc(Cl)c1 | -1.3 |
| O=C(NCCSCc1cccc(NC(=O)C2CC2)c1)c1c(Cl)cccc1Cl | 3 |
| Nc1cccc(CSCCNC(=O)c2c(Cl)cccc2Cl)c1 | 15.3 |
| O=C(NCCOCc1cccc(Cl)c1)c1c(Cl)cccc1Cl | -9.9 |
| O=C(NCCSCc1ccc(O)cc1)c1c(Cl)cccc1Cl | 8.7 |

test system: H4; experiment: Cytotoxicity against human H4 cells expressing wild type betaAPP695 assessed as decrease in cell protein at 30 uM after 24 hrs; format: cell-based; design: scale not given: the % may be the effect or the level left; details: h4, 24 h; how it was run: as §1

| Compound | Activity [%] |
| --- | --- |
| COc1ccc(CSCCNC(=O)c2c(Cl)cccc2Cl)cc1 | 12.7 |
| O=C(NCCSCc1cccc(C(F)(F)F)c1)c1c(Cl)cccc1Cl | 47.8 |
| O=C(NCCSCc1cccc(OCCOCCO)c1)c1c(Cl)cccc1Cl | 6.1 |
| O=C(NCCS(=O)(=O)Cc1cccc(Cl)c1)c1c(Cl)cccc1Cl | -3.8 |
| O=C(NCCSCc1cccc(O)c1O)c1c(Cl)cccc1Cl | 14 |
| O=C(NC1CC1)c1cccc(CSCCNC(=O)c2c(Cl)cccc2Cl)c1 | -1 |
| COc1cccc(CSCCNC(=O)c2c([N+](=O)[O-])cccc2[N+](=O)[O-])c1 | -3.8 |
| NC(=O)c1c(Cl)cccc1CSCCNC(=O)c1c(Cl)cccc1Cl | -5.6 |
| O=C(NCCSCc1cccc(Br)c1)c1c(Cl)cccc1Cl | 38.6 |
| O=C(NCCSCc1cccc(Cl)c1)c1c(F)cccc1F | 8.1 |
| O=C(NCCSCc1cccc(Br)c1)c1c(Br)cccc1Br | 23.9 |
| COc1cccc(C[S+]([O-])CCNC(=O)c2c(Cl)cccc2Cl)c1 (stereo not given) | 9.2 |
| N#Cc1cccc(CSCCNC(=O)c2c(Cl)cccc2Cl)c1 | 4.3 |
| Cc1cccc(C)c1C(=O)NCCSCc1cccc(Cl)c1 | -9.4 |
| O=C(NCCSCc1cccc(Cl)c1)c1ccccc1 | -4.5 |
| O=C(Cc1c(Cl)cccc1Cl)NCCSCc1cccc(Cl)c1 | -0.7 |
| O=C(NCCSCc1cccc(NC(=O)C2CC2)c1)c1c(Cl)cccc1Cl | 3.2 |
| Nc1cccc(CSCCNC(=O)c2c(Cl)cccc2Cl)c1 | 13.1 |
| O=C(NCCOCc1cccc(Cl)c1)c1c(Cl)cccc1Cl | 4.2 |
| O=C(NCCSCc1ccc(O)cc1)c1c(Cl)cccc1Cl | 4.4 |
